Rows were chosen to be rich in hits. Some 2% of all compounds tested hit in one or more screens of this group.
HKDC1 inhibitor: inhibitors of human hexokinase HKDC1. hit rate 0.16% among 340,000. AID 493160. recombinant HKDC1, G6PDH/diaphorase resazurin coupled fluorescence. inhibition, % at 20 µM;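 active = inhibition above about 35% when tested at 20 µM, limit read from the data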
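Assay system – recombinant HKDC1 (HK5) hexokinase enzyme, produced in-house · Input – HKDC1 at 5 µg/mL · Reagent – glucose plus 1 mM ATP as hexokinase substrates · Timing – 90 min reaction incubation at room temperature, dark · Measured by – G6PDH/diaphorase-coupled fluorescence, 1 mM NADP, 100 µM resazurin, 525/613 nm · Benchmarks – DMSO-enzyme wells negative, buffer-substituted wells positive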
VIM-2 inhibitor: blocks Pseudomonas aeruginosa VIM-2 metallo-beta-lactamase; purified VIM-2, nitrocefin hydrolysis, epi-absorbance fluorescence; inhibition, % at 5.6 µM; hit rate 0.89% among 290,000; AID 1527;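 active = inhibition above the mean of all tested compounds plus 3 SD, cutoff set per screening run, cut at about 7.5% in these data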;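 note: red hydrolysis product quenches plate fluorescence so inhibitors raise well fluorescence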
MIN6 prolif: inducers of beta-cell replication in MIN6 cells. MIN6 cells proliferation, ATPlite luminescence, 48 h; cells starved in 0.2% serum; 100% = growth in 10% serum. hit rate 0.29% among 330,000. proliferation, % at 10 µM;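 active = compounds whose signal lies at least 3.5 SD above the mean of all wells on their plate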
PvdQ acylase: P. aeruginosa PvdQ acylase inhibition | purified PvdQ acylase, fluorescence plate reader | inhibition, % at 10 µM | hit rate 0.063% among 340,000; in the data active = inhibition above about 30%, passing the limit was not always enough
ATG4B inh: inhibitors of human ATG4B cysteine protease | Q9Y4P1 | ATG4B cleavage of LC3-PLA2, NBD-HPC fluorescence, 1 h | inhibition, % at 8.33 µM | hit rate 0.51% among 340,000; in the data active = inhibition above about 40%
Target sequence (Q9Y4P1 whole entry, looked up): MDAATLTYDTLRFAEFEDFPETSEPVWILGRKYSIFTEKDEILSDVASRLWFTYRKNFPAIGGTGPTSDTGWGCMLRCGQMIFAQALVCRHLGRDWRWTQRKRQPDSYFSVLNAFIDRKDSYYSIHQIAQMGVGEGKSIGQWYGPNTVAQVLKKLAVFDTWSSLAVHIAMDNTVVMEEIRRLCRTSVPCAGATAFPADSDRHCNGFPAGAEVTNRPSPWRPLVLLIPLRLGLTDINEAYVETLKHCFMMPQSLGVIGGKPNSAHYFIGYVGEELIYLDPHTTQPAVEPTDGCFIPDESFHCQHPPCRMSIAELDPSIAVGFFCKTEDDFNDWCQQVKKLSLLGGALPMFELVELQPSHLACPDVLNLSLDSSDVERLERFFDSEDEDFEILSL
IMP-1 inhibitor: inhibitors of Pseudomonas aeruginosa IMP-1 metallo-beta-lactamase; purified IMP-1, nitrocefin hydrolysis, epi-absorbance fluorescence; inhibition, % at 5.6 µM; hit rate 0.45% among 290,000; AID 1556;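 active = inhibition above the mean plus 3 SD of all compounds in the same screening run, cut at about 4.5% in these data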
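System: purified IMP-1; amount: IMP-1 0.2 nM before substrate addition; compound: single dose, 5.6 µM; times: 25 °C, 15 min preincubation, 25 min reaction; signal: Epi-absorbance via hydrolysed-nitrocefin quenching of white-plate fluorescence, 480/530 nm, EDTA stop; benchmarks: DMSO with and without IMP-1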
ATG4B conf: ATG4B (human) inhibition, single-dose confirmed; shares compounds with ATG4B inh; ATG4B protease fluorescent substrate cleavage assay; inhibition, % at 8.33 µM; hit rate 92% among 320; AID 504757; in the data active = inhibition above about 39%
PLA2 counter: PLA2 (human) inhibition in ATG4B counter-screen | shares compounds with ATG4B inh | purified PLA2, NBD-C6-HPC fluorescence, 45 min | inhibition, % at 8.33 µM | hit rate 66% among 1,600 | AID 588402; in the data active = inhibition above about 50%
Target sequence (P04054 whole entry, looked up): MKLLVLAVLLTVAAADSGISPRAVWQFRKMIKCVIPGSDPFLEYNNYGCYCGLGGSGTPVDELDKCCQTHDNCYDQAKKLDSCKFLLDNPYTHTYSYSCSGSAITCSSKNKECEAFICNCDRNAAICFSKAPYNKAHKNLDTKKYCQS
Of the large screens only hits and unclear results are named; the others gave an inactive call (follow-up assays come after a bar, where shown).

NS(=O)(=O)c1ccc(NC(=O)CCC(=O)c2cccs2)cc1	none
CCCc1cc(=O)[nH]c(SCC(=O)N2N=C(c3ccc(Cl)cc3)CC2c2ccco2)n1 (stereo not drawn)	ATG4B inh 48 | ATG4B conf 73 | PLA2 counter inactive
Cc1ccc(/C=C/c2nnc(-c3ccccc3)o2)cc1	none
O=C(CNC(=S)N(Cc1ccccc1)Cc1cccnc1)NC1CCCC1	none
O=C(C1CCN(c2nnc(-n3cccc3)s2)CC1)N1CCOCC1	none
Cc1ccccc1Oc1nc2c(C)cccn2c(=O)c1/C=C(\C#N)C(=O)Nc1c(C)n(C)n(-c2ccccc2)c1=O	ATG4B inh 52.5 | PLA2 counter 66.5
CCn1cc(C(=O)OCC(=O)c2cc(C)n(-c3cccc(C(F)(F)F)c3)c2C)c(=O)c2ccc(C)nc21	ATG4B inh 75.2 (no result: MIN6 prolif) | PLA2 counter 67.2
COc1ccc(C(=O)Nc2ccc(Cl)cc2C(=O)N2CCCC(C)C2)cc1OC (stereo not drawn)	none
Cc1ccc(C)c(N2CCN(C(=O)CCCn3c(=S)[nH]c4cc5c(cc4c3=O)OCO5)CC2)c1	ATG4B inh 52 | PLA2 counter 62
CSc1nc2ccc(NC(=O)CSc3nnc(N)s3)cc2s1	none
CCc1cccc(CC)c1NC(=S)N1CCn2cccc2C1c1cccnc1 (stereo not drawn)	none
COc1ccc(/C=C2/CCC(CN3CCOCC3)C2=O)cc1 (stereo not drawn)	none (no result: VIM-2 inhibitor, MIN6 prolif, IMP-1 inhibitor)
O=C(NC(=S)Nc1ccc(Cc2ccncc2)cc1)c1ccccc1F	ATG4B inh 52 | PLA2 counter 56
Cc1ccc(-n2c(-c3cc(C)n(C)n3)n[nH]c2=S)cc1	none
O=C1CCCC2=C1C1(CCCCC1)N=C(Nc1nc3ccccc3o1)N2	ATG4B inh 66 | PLA2 counter 76
C/C(CC(=O)Nc1ccccc1-c1ccccc1)=N\NC(=O)COc1ccc(C)cc1Br	ATG4B inh 72 | PLA2 counter 78
CCOC(=O)N/N=C/c1cn(CCCOc2ccc(C)cc2)c2ccccc12	ATG4B inh 41.1 | PLA2 counter inactive
O=C(COc1ccccc1[N+](=O)[O-])Nc1ccccc1N1CCCC1	ATG4B inh 50 | PLA2 counter 58
Cc1ccccc1OCC(=O)OCC(=O)Nc1ccc(S(N)(=O)=O)cc1	none
COc1ccc(N(CC(=O)Nc2ccccc2C(=O)O)S(=O)(=O)c2ccc(C)c([N+](=O)[O-])c2)cc1	ATG4B inh 59 | PLA2 counter 62
COc1cc2c3nnc(-c4ccc(F)cc4)c-3cn(Cc3ccccc3)c2cc1OC	none
Cc1ccc(O)c(N=Cc2cc(Cc3ccccc3)cc([N+](=O)[O-])c2O)c1	ATG4B inh 79, IMP-1 inhibitor 11 | PLA2 counter 76
COc1ccccc1-c1c(-c2ccc(OCC(=O)NN)cc2O)n[nH]c1C(F)(F)F	none
O=C(CSc1ncnc2sc3c(c12)CCCC3)c1ccco1	ATG4B inh 41 | PLA2 counter 51
Cc1nc2c(C(=O)NCCC(C)C)c[nH]n2c(=O)c1Cc1ccccc1F	ATG4B inh 51 | PLA2 counter 63
O=C1C(NS(=O)(=O)c2cccs2)=C(N2CCN(c3cccc(Cl)c3)CC2)C(=O)c2ccccc21	ATG4B inh 45.9 | PLA2 counter 65.0
COc1ccc(-n2c(C)c(C(C)=O)c3cc(OCC(N)=O)ccc32)cc1	ATG4B inh 50 | PLA2 counter 58
S=C(Nc1cccc(Cl)c1)Nc1ccccc1Oc1ccccc1	ATG4B inh 85.6 | PLA2 counter 87.8
O=C(CCCSc1nnnn1-c1ccccc1)c1ccc(F)cc1	none (no result: HKDC1 inhibitor, MIN6 prolif, PvdQ acylase, ATG4B inh)
O=[N+]([O-])c1ccccc1/C=N/n1c(C2CCCCC2)n[nH]c1=S	none
Cc1nc(Nc2nc3ccccc3o2)nc2c1CCC2	none
Cc1ccc(C(=O)Nc2nc(-c3ccco3)c(-c3ccco3)s2)o1	ATG4B inh 40 (no result: VIM-2 inhibitor, IMP-1 inhibitor) | ATG4B conf 64 | PLA2 counter inactive
COc1ccc2c(c1OC)C(=O)OC2Nc1nc(-c2cccc([N+](=O)[O-])c2)cs1 (stereo not drawn)	ATG4B inh 52 | PLA2 counter 71
NC(=O)c1ccc(N2CCN(c3ccccc3F)CC2)c([N+](=O)[O-])c1	ATG4B inh 45 | PLA2 counter 50
CC(NS(=O)(=O)c1ccc(CCC(=O)NCc2cccnc2)cc1)c1ccccc1 (stereo not drawn)	ATG4B inh 89.9 | PLA2 counter inactive
CSc1ccccc1NC(=O)CN1CCN(S(=O)(=O)c2ccccc2[N+](=O)[O-])CC1	none (no result: VIM-2 inhibitor, IMP-1 inhibitor)
Cc1ccc(NC(=O)Cn2nnc(C(=O)Nc3ccc(F)c(Cl)c3)c2N)cc1	none
Cc1cccc(/N=C/c2sc3ccccc3c2O)n1	none
COC(=O)C1=C(N)N(c2ccccc2C(F)(F)F)C2=C(C(=O)CCC2)C1c1ccc2c(c1)OCO2 (stereo not drawn)	ATG4B inh 53.6 | PLA2 counter 67.7
COc1cccc(/C(O)=C2/C(=O)C(=O)N(Cc3cccnc3)C2c2ccco2)c1 (stereo not drawn)	none
Cn1cccc1C(=O)NC(=O)COC(=O)c1ccccc1O	none
COc1ccc(N=C2S/C(=C\c3ccc(OC(C)C(=O)O)c(OC)c3)C(=O)N2CCc2c[nH]c3ccccc23)cc1 (stereo not drawn)	ATG4B inh 57.8 | PLA2 counter 64.6
S=C(Nc1ccccc1Oc1ccccc1)NC1CCCC1	none
Cc1sc(NC(=O)c2ccccc2)c(C(=O)c2ccccc2)c1C	ATG4B inh 50.2 | ATG4B conf 72.8 | PLA2 counter inactive
CC(C)NC(=O)c1nc2c(nnn2Cc2cccc(Cl)c2)c(=O)[nH]1	none
COc1cc(C(=O)Nc2cc3c4c(c2)CC(=O)N4CCC3)cc(OC)c1OC	none (no result: VIM-2 inhibitor, IMP-1 inhibitor)
CCN(c1ccc2c(c1)OCO2)S(=O)(=O)c1cc2c(cc1Br)CCN2C(=O)C1CC1	none (no result: VIM-2 inhibitor, MIN6 prolif, IMP-1 inhibitor)
COc1ccc(CC(=O)Nc2cccc(SC)c2)cc1OC	none (no result: MIN6 prolif)
Nc1c(-c2ccccc2)c(CSc2nc3ccccc3[nH]2)nn1-c1cccc(Cl)c1	ATG4B inh 43.4 | PLA2 counter 57.9
CCNC(=S)N1CCN(c2nc(CC)nc3sc4c(c23)CCCC4)CC1	ATG4B inh 73 | PLA2 counter 83
O=C(Nc1cccc(N=Cc2cc(Cl)cc(Br)c2O)c1)c1ccco1	ATG4B inh 66 | PLA2 counter 56
CC(C)c1cccc(C(C)C)c1NC(=O)CNCc1ccccc1F	none
O=C(CCCn1c(=S)[nH]c2cc3c(cc2c1=O)OCO3)N1CCN(c2ccccc2F)CC1	ATG4B inh 51 | PLA2 counter 54
CN(C)Cc1c(O)ccc2c3c(c(=O)oc12)CCCCC3	none

From PubChem
